Structures are written as SMILES. Unmarked numbers belong to inactive results. Inconclusive results are not listed. Active and inactive are the calls of the source.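 How the source made its calls, unless noted: active means inhibition over a set limit, the all-compound mean plus 3 SD, in both replicate runs; inconclusive means over that limit in just one replicate run; inactive means at or under that limit in both runs.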

The source of these data is PubChem BioAssay.

A short description of assay [1]: OD615 S. cerevisiae growth inhibition, permissive medium, pilot counter-assay, permissive growth control for S. cerevisiae lifespan shortening project (AID 705;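 active means growth inhibition above 25% in both replicates, a cutoff set 3 SD above the mean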). The settings on record: OD615, 24 h, at 10 µM, stronger effect = higher value. In a few lines: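 System: Engineered DeaD yeast | Buffer or medium: SC raffinose/galactose permissive medium | Incubation: Cells pre-grown 4 h, then 24 h compound exposure, 30 °C humidified | Measured by: Absorbance (optical density) at 615 nm | Read-out: Reduction in yeast growth (OD615)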

A short description of assay [2]: Restrictive medium S. cerevisiae growth inhibition, OD615, pilot screen of yeast lifespan reduction project, restrictive growth control (AID 706;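 active means growth inhibition above a set limit, 3 SD over mean compound inhibition, in both replicates, cut at about 43% in these data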;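 further: modified DeaD lifespan yeast strain shifted to restrictive glucose medium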). The settings on record: OD615, 48 h, at 10 µM, stronger effect = higher value. In a few lines: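 Material: modified S. cerevisiae; Medium: glucose-based CSMM-D restrictive medium; Compound dosing: one concentration, 10 µM final, 0.25% DMSO; Incubation: 48 h compound exposure at 30 °C; Measured by: OD615.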

Assay [3] can be described thus: viability gain of MRP-1-high H69AR cells under doxorubicin, pilot screen, MRP-1 activator project, CellTiter-Glo, duplicate (AID 807;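 active means viability increase at or above a cutoff of the median across tested compounds plus 3 SD, cut at about 8.5% in these data, passing the limit was not always enough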;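 further: compound pretreatment 18-22 h then 72 h combined with doxorubicin; 0% = doxorubicin alone and 100% = vehicle without doxorubicin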). Conditions: H69AR viability with doxorubicin, CellTiter-Glo luminescence; at 10 µM; stronger effect = higher value.
Assay [4] is described as follows: growth suppression of beta-catenin knockout HCT116, pilot screen, human colon tumor cells (AID 823;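 active means cell viability at or below a set limit in both duplicate runs, the limit being the all-compound median minus 4 SD, cut at about 23% in these data, passing the limit was not always enough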;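 further: 0% = wells killed by 20 µM Hyamine and 100% = untreated DMSO cell wells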). Conditions: CellTiter-Glo, 60 h, at 10 µM, stronger effect = lower value. A general note: In ATP-based viability assays light output follows the ATP content of the culture.
The nature of assay [5]: growth suppression of PTEN-deleted HCT116, pilot screen, cell-based, HCT116 clonal line, CellTiter-Glo (AID 824;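 active means viability at or below 27.92% in each of two runs, the all-compound median minus 4 SD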;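 further: 0% = 20 µM Hyamine control and 100% = vehicle cell control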). Conditions: 60 h, at 10 µM, stronger effect = lower value.
Assay [6] is described as follows: inhibitors of the yeast RAM network, pilot screen, dse1pr::URA3 reporter, 5-FOA selection (AID 869).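 Further: 0% = DMSO wells with no growth and 100% = 10 µM 1-NA-PP1 with full growth; RAM network block rescues cells from 5-FOA so hits raise OD615 growth.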 Conditions: S. cerevisiae dse1pr::URA3 5-FOA growth, OD615, 2 d; at 10 µM; stronger effect = higher value; strain carries analog-sensitive mutant Cbk1 kinase.
Assay [7] can be described thus: RAM signaling pathway blockade in yeast – S. cerevisiae, Pdr1DBD-CYC8 efflux-inhibited sensitized strain, primary screen (AID 1298;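 active means RAM network inhibition above 8.4% in each of two replicates, 3 SD over the compound average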;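 further: 0% = DMSO untreated cells without growth and 100% = 10 µM 1-NA-PP1 full growth; higher means more yeast growth rescued from 5-FOA killing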). Conditions: S. cerevisiae cbk1-as DSE1-URA3 strain, 5-FOA growth OD615, 2 d; at 50 µM; stronger effect = higher value.

As usually defined, the viability is a read-out of living cells in per cent, often relative to untreated cells. One may read the inhibition as the relative decrease from the control value, in per cent. For `O=C(Nc1ccc2ccccc2c1)c1cccnc1`, the growth inhibition in assay [1] is -3.92%; in assay [2], 2.79%. Besides, in assay [3], the viability increase was -3.85%. The figures for the viability in assay [4] and in assay [5] were 93.2% and 81.5%, respectively. In assay [6], the inhibition is 1.27%. In addition, the RAM network inhibition in assay [7] is 4.91%.
Turning to `CCOc1ccc(CCNC(=O)c2oc3c(c2C)-c2[nH]ncc2CC3)cc1OCC`, the figures for the growth inhibition in assay [1] and in assay [2] were -11.9% and -11.6%, respectively. Also, the viability increase in assay [3] is -2.93%. Also, the viability in assay [4] was 105%; in assay [5], 92.7%. In addition, in assay [6], the inhibition is 1.57%. For the same molecule, the RAM network inhibition in assay [7] was 9.8%.
For the molecule `Cc1c(Br)cc(C(=O)N2CCCC2)c(C)c1C`, the growth inhibition in assay [1] is -12.7%; in assay [2], -11.1%. Besides, in assay [3], the viability increase is -2.86%. In addition, the values for the viability in assay [4] and in assay [5] were 102% and 98.9%, respectively. The inhibition in assay [6] was 0.205%. In addition, in assay [7], the RAM network inhibition was 3.08%.
With `COc1ccccc1NC(=O)Nc1ccc(Br)cn1`, the growth inhibition in assay [1] is -10.3%; in assay [2], -15.5%. In addition, the viability increase in assay [3] is -2.09%. Moreover, the viability in assay [4] was 92.6%; in assay [5] it was 87.7%. Further, in assay [6], the inhibition is 2.98%. For the same molecule, the RAM network inhibition in assay [7] is 8.69%.
`O=C(Cn1cc2c(n1)CCCC2)NCc1cccnc1`: the growth inhibition in assay [1] was -1.72%; in assay [2], -0.58%. In addition, the viability increase in assay [3] was -0.86%. Further, the viability in assay [4] was 102%; in assay [5], 101%. In addition, the inhibition in assay [6] is 3.13%. Further, the RAM network inhibition in assay [7] is 3.68%.
For `CCn1c(C)nc2cc(S(=O)(=O)N3CCCC3)ccc21`, the growth inhibition in assay [1] was -1.56%; in assay [2], 11.8%. The viability increase in assay [3] was -1.11%. The viability was 94.3% in assay [4] and 88.6% in assay [5]. The inhibition in assay [6] was 0.805%. Further, the RAM network inhibition in assay [7] is 2.71%.
For the molecule `Cc1ccc(Sc2oc(/C=N/n3cnnc3)cc2Br)cc1`, the growth inhibition is 0.63% in assay [1] and 4.41% in assay [2]. Also, in assay [3], the viability increase is -7%. The viability was 6.77% (active) in assay [4] and 6.87% (active) in assay [5]. The inhibition in assay [6] was 1.4%. Further, the RAM network inhibition in assay [7] is 3.27%.
With `Clc1ccc(-c2nc(-c3ccccn3)no2)cc1Cl`, the growth inhibition in assay [1] was -4.08%; in assay [2], 0.26%. In addition, the viability increase in assay [3] is -4.17%. The viability is 72.6% in assay [4] and 67.7% in assay [5]. In assay [6], the inhibition was 2.6%. Besides, the RAM network inhibition in assay [7] is 3.88%.
As to `O=C(Cn1nc(-c2ccccc2)ccc1=O)Nc1ccc(N2CCN(C(=O)c3ccccc3)CC2)cc1`, the results for the growth inhibition in assay [1] and in assay [2] were -10.1% and -24.7%, respectively. The viability increase in assay [3] was -1.77%. Besides, the viability in assay [4] was 94.5%; in assay [5], 87.3%. The inhibition in assay [6] was 2.17%. Also, the RAM network inhibition in assay [7] is 8.82%.
For the molecule `CN(C)c1nc2c(c(=O)[nH]c(=O)n2C)n1Cc1ccc(F)cc1`, the growth inhibition in assay [1] was -2.72%; in assay [2], 6.59%. In addition, in assay [3], the viability increase was -0.31%. In addition, the viability in assay [4] is 107%; in assay [5] it was 100%. For the same molecule, in assay [6], the inhibition was 1.74%. In assay [7], the RAM network inhibition was 2.1%.
Consider `CCc1ccc(C(=O)NCc2cccs2)s1`, for which the growth inhibition is -5.71% in assay [1] and 4.03% in assay [2]. In addition, the viability increase in assay [3] was 1.53%. For the same molecule, the viability was 104% in assay [4] and 97.1% in assay [5]. Also, the inhibition in assay [6] is 0.715%. In addition, the RAM network inhibition in assay [7] was -1.7%.
Take `CCOC(=O)c1cc2c(=O)n3ccccc3nc2n(CCOC)c1=NC(=O)C(C)(C)C`: the values for the growth inhibition in assay [1] and in assay [2] were -6.44% and -18.2%, respectively. Moreover, in assay [3], the viability increase is -3.78%. Also, the viability in assay [4] is 93.6%; in assay [5], 96.9%. Besides, the inhibition in assay [6] was -0.545%. For the same molecule, in assay [7], the RAM network inhibition was 5.12%.
Consider `COc1cccc(N2CCN(c3ncnc4c3cnn4-c3ccc(C)cc3C)CC2)c1`, for which the growth inhibition in assay [1] is 4.2%; in assay [2], 3.35%. In addition, the viability increase in assay [3] is -8.59%. The values for the viability in assay [4] and in assay [5] were 7.71% (active) and 10.3% (active), respectively. Also, in assay [6], the inhibition was 1.66%. The RAM network inhibition in assay [7] was 8.39%.
For `Cc1ccc2oc(Nc3nc(C)cc(C)n3)nc2c1`, the growth inhibition is -6.34% in assay [1] and 13.1% in assay [2]. Further, the viability increase in assay [3] was 0.49%. Besides, the viability in assay [4] is 102%; in assay [5], 94.8%. The inhibition in assay [6] is 1.01%. The RAM network inhibition in assay [7] is 0.61%.
As to `O=C(NCCCNCc1ccccc1)c1ccc(/C=N/O)nc1`, the growth inhibition in assay [1] was -8.54%; in assay [2] it was -12.5%. The viability increase in assay [3] was -1.94%. Also, the results for the viability in assay [4] and in assay [5] were 93.2% and 97.9%, respectively. The inhibition in assay [6] is 1.73%. The RAM network inhibition in assay [7] was 3.09%.
For the molecule `CN1CCN(C(=O)C2CCC(CNS(=O)(=O)c3cccc4cccnc34)CC2)CC1` (stereo unspecified), the results for the growth inhibition in assay [1] and in assay [2] were 4.4% and 2.39%, respectively. In addition, in assay [3], the viability increase was -0.86%. The viability in assay [4] was 99%; in assay [5], 100%. Also, the inhibition in assay [6] is 1.58%. Also, the RAM network inhibition in assay [7] was 0.46%.
Consider `Nc1nc(NC(=O)c2cccc(S(=O)(=O)N3CCCCCC3)c2)nc(-c2ccccc2)n1`, for which the growth inhibition in assay [1] was -1.66%; in assay [2], 6.65%. Further, the viability increase in assay [3] was -4.04%. Moreover, the viability is 74.8% in assay [4] and 74.4% in assay [5]. Further, in assay [6], the inhibition was 3.56%. Besides, in assay [7], the RAM network inhibition was 4.53%.
Turning to `C=CCNC(=O)C1CC(=O)N(c2ccc(Br)cc2)C1` (stereo unspecified), the growth inhibition in assay [1] is -16.9%; in assay [2], -14.1%. In assay [3], the viability increase was -1.65%. For the same molecule, the viability was 95.5% in assay [4] and 95.3% in assay [5]. Further, the inhibition in assay [6] was 0.655%. In assay [7], the RAM network inhibition was 0.56%.
